Data as given in ChEMBL document CHEMBL3098105, “7,7'-Diazaindirubin--a small molecule inhibitor of casein kinase 2 in vitro and in cells” (Bioorg Med Chem, 2014).
Calls of active or inactive are those of the source. No cut-off for these calls is given here.

Assays:
[1] = target: Dual specificity mitogen-activated protein kinase kinase 7 (Homo sapiens) (UniProt O14733); test: Inhibition of human MKK7beta assessed as residual activity at 1 uM relative to control
[2] = target: MAP kinase-activated protein kinase 2 (Homo sapiens) (UniProt P49137); test: Inhibition of human MAPKAP-K2 assessed as residual activity at 1 uM relative to control
[3] = target: Cyclin-dependent kinase 4/cyclin D1 (Homo sapiens) (UniProt P11802+P24385); test: Inhibition of CDK4/CycD1 (unknown origin) assessed as residual activity at 10 uM relative to control; format: protein-complex assay
[4] = target: Platelet-derived growth factor receptor alpha (Homo sapiens) (UniProt P16234); test: Inhibition of PDGFR-alpha (unknown origin) assessed as residual activity at 10 uM relative to control
[5] = Antiproliferative activity against human EKVX cells after 3 days by sulforhodamine B assay; format: functional; settings: 72 h
How it was run: (§1)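 Tested in the NCI 60 cell line panel. GI50 is the concentration giving 50% inhibition of cell growth, and values are the mean of two series of tests.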

[6] = target: Myosin light chain kinase, smooth muscle (Homo sapiens) (UniProt Q15746); test: Inhibition of human MLCK assessed as residual activity at 1 uM relative to control
[7] = target: Casein kinase II subunit alpha' (Homo sapiens) (UniProt P19784); test: Inhibition of human CK2a2 assessed as residual activity at 1 uM relative to control
[8] = target: Tyrosine-protein kinase Blk (Mus musculus) (UniProt P16277); test: Inhibition of mouse Blk assessed as residual activity at 1 uM relative to control
[9] = target: Ephrin type-A receptor 1 (Homo sapiens) (UniProt P21709); test: Inhibition of human EphA1 assessed as residual activity at 1 uM relative to control
M14 = test: Antiproliferative activity against human M14 cells after 3 days by sulforhodamine B assay; format: functional; settings: M14, 72 h; how it was run: as §1
[10] = target: Serine/threonine-protein kinase Nek3 (Homo sapiens) (UniProt P51956); test: Inhibition of human NEK3 assessed as residual activity at 1 uM relative to control
Sequence of Serine/threonine-protein kinase Nek3 (Homo sapiens) (P51956 whole entry): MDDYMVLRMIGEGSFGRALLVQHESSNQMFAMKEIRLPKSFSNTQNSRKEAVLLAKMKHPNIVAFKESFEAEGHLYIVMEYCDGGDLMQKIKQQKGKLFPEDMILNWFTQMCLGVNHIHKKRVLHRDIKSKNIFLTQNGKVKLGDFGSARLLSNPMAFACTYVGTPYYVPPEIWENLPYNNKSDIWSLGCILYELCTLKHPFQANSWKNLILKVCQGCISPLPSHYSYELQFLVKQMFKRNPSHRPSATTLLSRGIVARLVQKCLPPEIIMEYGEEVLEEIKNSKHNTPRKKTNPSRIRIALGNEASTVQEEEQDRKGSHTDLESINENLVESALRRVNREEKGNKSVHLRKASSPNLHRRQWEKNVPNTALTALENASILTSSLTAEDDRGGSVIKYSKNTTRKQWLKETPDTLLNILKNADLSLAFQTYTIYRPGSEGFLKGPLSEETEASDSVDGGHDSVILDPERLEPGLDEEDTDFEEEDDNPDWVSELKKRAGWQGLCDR

[11] = target: SRSF protein kinase 2 (Homo sapiens) (UniProt P78362); test: Inhibition of human SRPK2 assessed as residual activity at 1 uM relative to control
[12] = target: Activated CDC42 kinase 1 (Homo sapiens) (UniProt Q07912); test: Inhibition of human ACK1 assessed as residual activity at 1 uM relative to control
[13] = target: Cyclin-dependent kinase 5/CDK5 activator 1 (Homo sapiens) (UniProt Q00535+Q15078); test: Inhibition of CDK5/p35NCK (unknown origin) assessed as residual activity at 10 uM relative to control; format: protein-complex assay
[14] = target: Protein kinase C delta type (Homo sapiens) (UniProt Q05655); test: Inhibition of human PKCdelta assessed as residual activity at 1 uM relative to control
Sequence of Protein kinase C delta type (Homo sapiens) (Q05655 whole entry, looked up): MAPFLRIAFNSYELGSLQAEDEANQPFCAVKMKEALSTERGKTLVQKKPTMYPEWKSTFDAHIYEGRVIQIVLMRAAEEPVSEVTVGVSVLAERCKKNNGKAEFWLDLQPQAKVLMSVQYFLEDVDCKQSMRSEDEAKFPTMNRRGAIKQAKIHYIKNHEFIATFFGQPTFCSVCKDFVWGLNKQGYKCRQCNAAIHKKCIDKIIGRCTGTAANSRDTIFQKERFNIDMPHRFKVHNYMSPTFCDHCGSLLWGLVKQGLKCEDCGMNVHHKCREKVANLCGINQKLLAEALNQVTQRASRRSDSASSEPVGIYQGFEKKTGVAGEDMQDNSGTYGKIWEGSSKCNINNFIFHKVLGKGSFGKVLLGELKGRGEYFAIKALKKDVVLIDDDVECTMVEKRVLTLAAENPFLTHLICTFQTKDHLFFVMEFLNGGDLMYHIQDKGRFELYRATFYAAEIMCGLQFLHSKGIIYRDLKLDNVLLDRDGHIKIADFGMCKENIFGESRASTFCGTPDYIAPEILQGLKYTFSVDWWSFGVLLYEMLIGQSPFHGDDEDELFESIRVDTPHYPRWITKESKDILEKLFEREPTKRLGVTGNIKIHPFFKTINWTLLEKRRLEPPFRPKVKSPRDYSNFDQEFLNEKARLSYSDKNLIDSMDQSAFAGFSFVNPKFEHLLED

[15] = target: G protein-coupled receptor kinase 5 (Homo sapiens) (UniProt P34947); test: Inhibition of human GRK5 assessed as residual activity at 1 uM relative to control
[16] = target: Death-associated protein kinase 2 (Homo sapiens) (UniProt Q9UIK4); test: Inhibition of human DAPK2 assessed as residual activity at 1 uM relative to control
Sequence of Death-associated protein kinase 2 (Homo sapiens) (Q9UIK4 whole entry, looked up): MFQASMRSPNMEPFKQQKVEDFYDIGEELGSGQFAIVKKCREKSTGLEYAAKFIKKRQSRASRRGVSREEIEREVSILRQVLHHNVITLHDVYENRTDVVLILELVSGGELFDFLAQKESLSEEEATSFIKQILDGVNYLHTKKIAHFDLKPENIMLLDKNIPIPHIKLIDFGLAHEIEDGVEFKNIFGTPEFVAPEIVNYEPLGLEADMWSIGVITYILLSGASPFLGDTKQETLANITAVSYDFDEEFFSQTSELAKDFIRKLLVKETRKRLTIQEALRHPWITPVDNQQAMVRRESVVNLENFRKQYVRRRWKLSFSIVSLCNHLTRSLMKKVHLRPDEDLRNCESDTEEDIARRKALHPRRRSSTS

[17] = target: Mitogen-activated protein kinase kinase kinase 7 (Homo sapiens) (UniProt O43318); test: Inhibition of human TAK1 assessed as residual activity at 1 uM relative to control
[18] = target: Receptor tyrosine-protein kinase erbB-2 (Homo sapiens) (UniProt P04626); test: Inhibition of ERBB2 (unknown origin) assessed as residual activity at 1 uM relative to control
[19] = target: Testis-specific serine/threonine-protein kinase 1 (Homo sapiens) (UniProt Q9BXA7); test: Inhibition of human TSSK1 assessed as residual activity at 1 uM relative to control
Sequence of Testis-specific serine/threonine-protein kinase 1 (Homo sapiens) (Q9BXA7 whole entry): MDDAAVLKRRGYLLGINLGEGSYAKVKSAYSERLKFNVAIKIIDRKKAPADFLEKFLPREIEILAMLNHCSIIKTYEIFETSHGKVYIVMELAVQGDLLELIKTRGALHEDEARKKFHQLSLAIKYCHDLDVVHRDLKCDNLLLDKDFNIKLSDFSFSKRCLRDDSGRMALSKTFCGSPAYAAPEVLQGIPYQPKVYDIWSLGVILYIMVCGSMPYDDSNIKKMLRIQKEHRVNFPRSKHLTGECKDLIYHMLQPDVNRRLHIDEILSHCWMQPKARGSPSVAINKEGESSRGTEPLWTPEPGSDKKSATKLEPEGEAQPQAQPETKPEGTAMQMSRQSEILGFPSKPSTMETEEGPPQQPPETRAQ

[20] = target: Serine/threonine-protein kinase PAK 5 (Homo sapiens) (UniProt Q9P286); test: Inhibition of human PAK5 assessed as residual activity at 1 uM relative to control
[21] = target: Tyrosine-protein kinase ZAP-70 (Homo sapiens) (UniProt P43403); test: Inhibition of human ZAP-70 assessed as residual activity at 1 uM relative to control
MCF7 = test: Induction of apoptosis in human MCF7 cells assessed as PARP cleavage at 1 uM after 24 hrs by Western blot analysis; format: functional, cell-based
How it was run: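 Cells were lysed in urea lysis buffer (6 M urea, NaF, Na3VO4, protease inhibitors). 20–40 µg protein was run on 10% SDS-PAGE and detected by ECL. Primary antibodies (pAkt S473, PARP, β-actin loading control) were used at 1:1000 overnight at 4 °C. DMSO was the vehicle control. For the pAkt blots, cells were treated for 2 h with Ly294002 as positive control.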

SF-295 = test: Antiproliferative activity against human SF295 cells after 3 days by sulforhodamine B assay; format: functional; settings: SF-295, 72 h; how it was run: as §1
[22] = target: CDK2/Cyclin A2 (Homo sapiens) (UniProt P24941+P20248); test: Inhibition of CDK2/CycA (unknown origin) assessed as residual activity at 10 uM relative to control; format: protein-complex assay
[23] = target: Ribosomal protein S6 kinase alpha-4 (Homo sapiens) (UniProt O75676); test: Inhibition of human MSK2 assessed as residual activity at 1 uM relative to control
Sequence of Ribosomal protein S6 kinase alpha-4 (Homo sapiens) (O75676 whole entry, looked up): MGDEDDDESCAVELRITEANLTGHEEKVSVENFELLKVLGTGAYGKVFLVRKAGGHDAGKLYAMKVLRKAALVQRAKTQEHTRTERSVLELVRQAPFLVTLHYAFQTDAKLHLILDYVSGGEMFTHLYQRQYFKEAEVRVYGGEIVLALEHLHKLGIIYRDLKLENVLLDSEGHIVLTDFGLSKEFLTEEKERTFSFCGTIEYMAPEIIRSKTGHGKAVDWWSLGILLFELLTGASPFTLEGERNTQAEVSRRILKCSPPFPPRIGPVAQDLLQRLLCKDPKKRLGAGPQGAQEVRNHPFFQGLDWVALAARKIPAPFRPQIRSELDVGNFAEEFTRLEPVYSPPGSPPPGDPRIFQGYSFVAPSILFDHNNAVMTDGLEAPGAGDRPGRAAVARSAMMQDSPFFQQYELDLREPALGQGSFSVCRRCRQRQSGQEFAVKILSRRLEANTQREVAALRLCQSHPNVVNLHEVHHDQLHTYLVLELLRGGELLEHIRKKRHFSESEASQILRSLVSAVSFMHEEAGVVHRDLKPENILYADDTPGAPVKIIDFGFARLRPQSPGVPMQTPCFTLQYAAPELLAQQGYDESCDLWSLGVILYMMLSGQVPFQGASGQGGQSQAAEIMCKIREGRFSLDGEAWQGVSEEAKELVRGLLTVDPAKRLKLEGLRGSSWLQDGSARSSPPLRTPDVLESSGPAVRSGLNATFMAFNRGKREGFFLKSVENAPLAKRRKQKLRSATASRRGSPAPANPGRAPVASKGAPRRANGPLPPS

[24] = target: Serine/threonine-protein kinase MRCK alpha (Homo sapiens) (UniProt Q5VT25); test: Inhibition of human MRCKalpha assessed as residual activity at 1 uM relative to control
Sequence of Serine/threonine-protein kinase MRCK alpha (Homo sapiens) (Q5VT25 whole entry): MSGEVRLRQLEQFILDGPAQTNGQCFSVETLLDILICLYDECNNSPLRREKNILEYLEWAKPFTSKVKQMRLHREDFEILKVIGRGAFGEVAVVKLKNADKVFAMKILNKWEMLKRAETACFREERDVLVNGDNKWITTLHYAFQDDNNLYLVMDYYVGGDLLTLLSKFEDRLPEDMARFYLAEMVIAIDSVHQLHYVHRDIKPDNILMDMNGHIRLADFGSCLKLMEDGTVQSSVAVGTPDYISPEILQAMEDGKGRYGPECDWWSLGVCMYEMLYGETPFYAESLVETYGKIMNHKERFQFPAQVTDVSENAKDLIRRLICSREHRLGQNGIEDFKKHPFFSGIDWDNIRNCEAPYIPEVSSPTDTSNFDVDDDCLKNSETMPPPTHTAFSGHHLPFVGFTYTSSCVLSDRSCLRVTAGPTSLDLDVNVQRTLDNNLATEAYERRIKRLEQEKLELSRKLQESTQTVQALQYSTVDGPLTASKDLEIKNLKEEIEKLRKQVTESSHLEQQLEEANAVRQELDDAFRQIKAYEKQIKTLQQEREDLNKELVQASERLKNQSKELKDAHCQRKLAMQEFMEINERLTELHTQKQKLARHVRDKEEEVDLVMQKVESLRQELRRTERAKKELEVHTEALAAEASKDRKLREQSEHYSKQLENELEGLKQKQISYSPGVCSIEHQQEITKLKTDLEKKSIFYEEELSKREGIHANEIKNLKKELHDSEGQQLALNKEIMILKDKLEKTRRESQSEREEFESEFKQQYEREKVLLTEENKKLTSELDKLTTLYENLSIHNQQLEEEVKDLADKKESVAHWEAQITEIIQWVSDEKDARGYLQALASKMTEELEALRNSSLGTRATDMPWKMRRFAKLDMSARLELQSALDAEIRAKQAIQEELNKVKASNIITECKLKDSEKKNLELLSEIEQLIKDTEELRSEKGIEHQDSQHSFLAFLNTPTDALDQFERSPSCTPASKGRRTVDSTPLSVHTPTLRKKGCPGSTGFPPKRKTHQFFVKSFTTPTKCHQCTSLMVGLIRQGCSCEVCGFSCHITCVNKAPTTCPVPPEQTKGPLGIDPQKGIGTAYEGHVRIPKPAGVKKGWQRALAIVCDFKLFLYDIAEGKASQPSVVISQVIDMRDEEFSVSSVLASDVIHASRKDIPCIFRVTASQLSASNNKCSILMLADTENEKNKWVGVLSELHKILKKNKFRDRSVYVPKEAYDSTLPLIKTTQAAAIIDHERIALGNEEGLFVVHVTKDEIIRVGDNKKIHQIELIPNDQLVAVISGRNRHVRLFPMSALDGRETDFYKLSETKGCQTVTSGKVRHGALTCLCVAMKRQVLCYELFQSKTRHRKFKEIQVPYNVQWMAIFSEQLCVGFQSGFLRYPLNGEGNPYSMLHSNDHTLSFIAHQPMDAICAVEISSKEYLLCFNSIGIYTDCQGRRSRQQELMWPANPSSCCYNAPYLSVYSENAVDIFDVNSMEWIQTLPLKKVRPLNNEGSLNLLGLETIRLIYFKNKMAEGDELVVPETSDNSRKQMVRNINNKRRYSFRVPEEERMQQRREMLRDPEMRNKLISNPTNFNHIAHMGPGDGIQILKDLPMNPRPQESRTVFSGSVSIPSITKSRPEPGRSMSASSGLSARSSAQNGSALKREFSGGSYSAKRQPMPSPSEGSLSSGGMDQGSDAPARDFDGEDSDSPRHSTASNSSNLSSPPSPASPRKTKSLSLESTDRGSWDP

[25] = target: Mast/stem cell growth factor receptor Kit (Homo sapiens) (UniProt P10721); test: Inhibition of human cKit assessed as residual activity at 1 uM relative to control
[26] = target: Mitogen-activated protein kinase 10 (Homo sapiens) (UniProt P53779); test: Inhibition of human JNK3 assessed as residual activity at 1 uM relative to control
Sequence of Mitogen-activated protein kinase 10 (Homo sapiens) (P53779 whole entry): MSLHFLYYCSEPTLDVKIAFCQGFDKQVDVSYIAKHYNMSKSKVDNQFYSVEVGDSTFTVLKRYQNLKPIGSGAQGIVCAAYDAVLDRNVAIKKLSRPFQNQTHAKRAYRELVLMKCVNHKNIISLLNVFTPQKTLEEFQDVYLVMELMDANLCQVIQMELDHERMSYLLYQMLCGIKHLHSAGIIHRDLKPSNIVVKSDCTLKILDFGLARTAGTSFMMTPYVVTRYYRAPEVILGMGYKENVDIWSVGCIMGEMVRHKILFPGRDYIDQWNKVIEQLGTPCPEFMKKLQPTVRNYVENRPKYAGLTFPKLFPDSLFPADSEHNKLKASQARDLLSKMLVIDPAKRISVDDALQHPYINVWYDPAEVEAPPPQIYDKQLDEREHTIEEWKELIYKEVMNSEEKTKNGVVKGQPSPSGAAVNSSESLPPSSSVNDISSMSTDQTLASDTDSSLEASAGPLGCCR

[27] = target: Platelet-derived growth factor receptor beta (Homo sapiens) (UniProt P09619); test: Inhibition of human PDGFRbeta assessed as residual activity at 1 uM relative to control
[28] = target: Fibroblast growth factor receptor 2 (Homo sapiens) (UniProt P21802); test: Inhibition of human FGFR2 assessed as residual activity at 1 uM relative to control
[29] = target: CDK9/cyclin T1 (Homo sapiens) (UniProt O60563+P50750); test: Inhibition of human CDK9/cyclin T1 assessed as residual activity at 1 uM relative to control; format: protein-complex assay
[30] = target: Protein-tyrosine kinase 2-beta (Homo sapiens) (UniProt Q14289); test: Inhibition of human Pyk2 assessed as residual activity at 1 uM relative to control
[31] = target: Tyrosine-protein kinase JAK2 (Homo sapiens) (UniProt O60674); test: Inhibition of JAK2 (unknown origin) assessed as residual activity at 10 uM relative to control
[32] = target: Tyrosine-protein kinase Fer (Homo sapiens) (UniProt P16591); test: Inhibition of human Fer assessed as residual activity at 1 uM relative to control

- Activity [1]: 103%
- Activity [2]: 67%
- Activity [3]: 88%
- Activity [4]: 88%
- Activity [6]: 73%
- Activity [7]: 28%
- Activity [8]: 113%
- Activity [9]: 111%
- Activity [10]: 109%
- Activity [11]: 108%
- Activity [12]: 97%
- Activity [13]: 104%
- Activity [14]: 126%
- Activity [15]: 99%
- Activity [17]: 95%
- Activity [18]: 99%
- Activity [19]: 85%
- Activity [20]: 61%
- Activity [21]: 78%
- Activity [22]: 106%
- Activity [23]: 78%
- Activity [24]: 119%
- Activity [25]: 83%
- Activity [26]: 120%
- Activity [27]: 160%
- Activity [28]: 125%
- Activity [29]: 100%
- Activity [30]: 119%
- Activity [31]: 92%
- Activity [32]: 102%
SMILES: O=C1Nc2ncccc2/C1=C1/Nc2ncccc2C1=O
- GI50 [5]: 1270 nM
- GI50 (M14): 391 nM
- Activity [16]: 114%
- Activity (MCF7): Active
- GI50 (SF-295): 257 nM
